ChEMBL document CHEMBL1914434, “Synthesis, computational studies and preliminary pharmacological evaluation of 2-[4-(aryl substituted) piperazin-1-yl] N, N-diphenylacetamides as potential antipsychotics” (Eur J Med Chem, 2011)

Assays:
[1] = tested on: Mus musculus; assay: Antipsychotic activity in ip dosed Swiss albino mouse assessed as inhibition of 5-hydoxytryptophan-induced head twitches behavior administered 30 mins prior to 5-hydoxytryptophan challenge measured at 10 mins intervals for 30 mins after 20 mins post dose; assay type: functional
Summary of the method: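 Mice (n = 6/group) pretreated with pargyline 75 mg/kg i.p. to slow 5-HTP breakdown; test compound given i.p. 30 min later, then 5-HTP 50 mg/kg i.p. after a further 30 min. Head twitches scored at 10 min intervals for 30 min from 20 min post-5-HTP. Data as mean ± SEM total score; ED50 (mg/kg, i.p.); Kruskal-Wallis or one-way ANOVA vs control.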

[2] = species on record: Mus musculus; assay: Toxicity in albino mouse assessed as induction of catalepsy measured at 30 mins intervals until 240 mins; assay type: organism-based; details: in vivo
Summary of the method: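 Test drug given i.p. to albino mice (n = 6) in place of haloperidol reference (1.0 mg/kg i.p.). Bar test: time (s) holding forelimbs extended on 4 cm high, 1.0 cm diameter wooden bar, cut-off 1100 s, read at 30 min intervals to 120 min and at 240 min. Run 10.00–16.00 h, quiet room, 23–25 °C. ED50 (mg/kg, i.p.).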

[3] = tested on: Mus musculus; assay: Antipsychotic activity in ip dosed Swiss albino mouse assessed as inhibition of apomorphine-induced mesh climbing response administered 10 mins prior to apomorphine challenge measured at 5 mins intervals for up to 20 mins after 10 mins post dose; assay type: functional
Summary of the method: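 Groups of six mice given test compound, saline (control) or clozapine i.p.; apomorphine 2.5 mg/kg i.p. 10 min later. Mesh climbing scored (0 = no paws on cage) at 5 min intervals for 20 min from 10 min post-apomorphine, maximum total score 20. Mean ± SEM; ED50 (mg/kg, i.p.); Kruskal-Wallis or one-way ANOVA vs control.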

Row | Compound | ED50 [1] | ED50 [2] | ED50 [3]
1 | Cc1ccc(N2CCN(CC(=O)N(c3ccccc3)c3ccccc3)CC2)cc1 | 31.2 mg/kg | > 40 mg/kg | > 20 mg/kg
2 | O=C(CN1CCN(c2cccc(Cl)c2)CC1)N(c1ccccc1)c1ccccc1 | 18 mg/kg | 48.4 mg/kg | 16.5 mg/kg
3 | Cc1cccc(N2CCN(CC(=O)N(c3ccccc3)c3ccccc3)CC2)c1C | > 30 mg/kg | > 40 mg/kg | 28.5 mg/kg
4 | COc1ccccc1N1CCN(CC(=O)N(c2ccccc2)c2ccccc2)CC1 | 12.7 mg/kg | 50.4 mg/kg | 8.2 mg/kg
5 | O=C(CN1CCN(c2cccc(C(F)(F)F)c2)CC1)N(c1ccccc1)c1ccccc1 | 30 mg/kg | 48 mg/kg | 21.3 mg/kg
6 | CN1CCN(C2=Nc3cc(Cl)ccc3Nc3ccccc32)CC1 [CLOZAPINE] | 2.8 mg/kg | – | 8.7 mg/kg
7 | O=C(CN1CCN(c2ccc(F)cc2)CC1)N(c1ccccc1)c1ccccc1 | 20 mg/kg | > 40 mg/kg | 13.4 mg/kg
8 | O=C(CN1CCN(c2ccccc2)CC1)N(c1ccccc1)c1ccccc1 | 27 mg/kg | 50 mg/kg | 20.5 mg/kg
9 | O=C(CN1CCN(c2ccc([N+](=O)[O-])cc2)CC1)N(c1ccccc1)c1ccccc1 | > 40 mg/kg | > 40 mg/kg | 30 mg/kg
10 | O=C(CN1CCN(c2ccc(Cl)c(Cl)c2)CC1)N(c1ccccc1)c1ccccc1 | > 20 mg/kg | 45 mg/kg | 24 mg/kg
11 | COc1cccc(N2CCN(CC(=O)N(c3ccccc3)c3ccccc3)CC2)c1 | 15.5 mg/kg | 55.4 mg/kg | 10 mg/kg
